# H9c2 protect: modulators protecting cardiomyocytes from myocardial damage. H9c2 cardiomyocytes, H2O2 injury protection, ATPLite, 2 h. 360,000 tested, 0.63% active. protection from H2O2 cell death, % at 20 µM;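 active = compounds giving at least 50% protection of heart cells from peroxide-induced death in the single-dose screen, raw or plate-pattern-corrected value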;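 note: 0% = DMSO wells with peroxide and 100% = DMSO wells without peroxide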
# CHOP inhibitor: CHOP inhibition in unfolded protein response; CHO-K1 CHOP-promoter luciferase, tunicamycin-induced, 15-18 h; inhibition, % at 10 µM; 220,000 tested, 3.8% active;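 active = compounds that reduced the stress-induced luciferase reporter signal by more than about 70% of percent inhibition, limit read from the data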;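 note: 0% = tunicamycin plus vehicle and 100% = wells without tunicamycin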
# XBP1 UPR activ: activators of adaptive arm of unfolded protein response (XBP1); CHO-XBP1 luciferase reporter, IRE1-XBP1 UPR activation, luminescence; percent of tunicamycin response, DMSO as zero; activation, % at 20 µM; 330,000 tested, 0.33% active;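 active = versus positive control, 20 µM dose yields 30% or more activation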;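 note: 100% = tunicamycin at 10 µg/mL and 0% = DMSO only wells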
#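 incubation = overnight seeding at 37 °C, 6 h compound treatment at 37 °C | assay system = CHO-XBP1 cells stably carrying IRE1-XBP1-driven luciferase reporter | input = 1000 cells per well | detection = luciferase luminescence | dosing = single point, 20 µM final compound, 1% DMSO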
# iPSC survival up: increases survival of single human iPS cells; hiPSC single-cell survival, ATPlite luminescence; 100% = ROCK inhibitor wells, 0% = DMSO; survival enhancement, % at 20 µM; 360,000 tested, 0.044% active; in the data active = survival enhancement above about 18%;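 note: cells exposed to compounds for 16 hours before the ATP read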
# CHOP UPR activ: activators of apoptotic arm of unfolded protein response (CHOP). CHO-CHOP luciferase reporter, UPR activation, luminescence; percent of tunicamycin response over DMSO baseline. 330,000 tested, 0.34% active. AID 449763. activation, % at 10 µM;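 active = at 10 µM dose, activation of 40% or more, normalized to positive control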;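 note: 100% = tunicamycin at 10 µg/mL and 0% = DMSO alone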
#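 assay system = CHO CHOP reporter cells | amount = 500 CHO-CHOP cells per well | buffer or medium = F12 with 10% FBS | incubation = 16-18 h cell attachment, then 6 h compound exposure, 37 °C | detection = luminescence read with Steady-Glo | read-out = percent activation relative to tunicamycin control | controls = tunicamycin high control, DMSO low control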
# CHOP inh conf: confirmation of CHOP induction inhibitors; shares compounds with CHOP inhibitor; CHO-CHOP promoter luciferase reporter, tunicamycin-induced, luminescence; inhibition, % at 10 µM; 2,100 tested, 45% active;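 active = mean of three repeat readings of reporter signal inhibition above a set limit, cut at about 70% in these data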;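 note: 0% = tunicamycin plus vehicle and 100% = wells lacking tunicamycin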
# Numbers without * were called inactive; / = no result shown. Only a selection was taken, and hits are over-represented in it overall.
SMILES,H9c2 protect,CHOP inhibitor,XBP1 UPR activ,iPSC survival up,CHOP UPR activ,CHOP inh conf
C=C1C(=O)[C@@]23[C@H](O)C[C@@H]4C(C)(C)CC[C@H](O)[C@]4(C)[C@@H]2C[C@H](O)[C@@H]1[C@H]3O,7,-35,-5,-5,17,/
CCOc1ccc(CCNc2ccc3nnc(-c4ccccc4)n3n2)cc1OCC,47,97*,-4,1,1,64
Cc1sc2ncnc(SCC(=O)NC(C)(C)C)c2c1C,1,54,2,6,1,/
C=CCSc1n[nH]c(-c2ccc(OCCCC)cc2)n1,-10,106*,5,2,3,97*
COc1cccc(NC(=O)N(C)C[C@@H]2OCc3cnnn3CCCC(=O)N([C@@H](C)CO)C[C@H]2C)c1,3,/,/,-1,/,/
O=C(N/C(=C/c1ccccc1)C(=O)N1CCCCC1)c1ccccc1,15,/,-3,0,1,/
CC1=C(C(=O)N(C(C)C)C(C)C)CC(CC(=O)NC2CCCC2)C(=O)N1CCC1=CCCCC1 (stereo not given),6,/,/,-1,/,/
NC(=S)n1[nH]c(-c2ccc([N+](=O)[O-])cc2)c(N=Nc2cccc([N+](=O)[O-])c2)c1=O,-23,102*,/,4,/,98*
C/C(=N\N=C1\NC(=O)C(CC(=O)Nc2ccc(Cl)cc2)S1)c1ccco1 (stereo not given),-4,29,-2,-1,1,/
COc1cc(C)nc(N2CCCC(C(=O)Nc3cccc(Cl)c3C)C2)n1 (stereo not given),8,105*,2,4,-1,95*
O=C(c1ccco1)N1CCC2CC1c1c(Cl)cccc12 (stereo not given),-4,/,/,0,/,/
Clc1ccccc1CN(Cc1ccccc1)c1ncnc2nc[nH]c12,-6,107*,-1,-1,0,39
CNCC(O)COc1ccccc1 (stereo not given),2,104*,2,-2,-1,5
Cc1ccc(-c2nc3cc(N)ccc3o2)cc1,-20,102*,-2,-2,-1,60
Cc1ccc(SCCNS(=O)(=O)c2ccc(F)cc2)cc1,-4,97*,-1,0,2,6
CC1(C)CC(C(CCN(Cc2ccccc2)C(=O)c2ccco2)c2ccc(F)cc2)CCO1 (stereo not given),23,101*,/,-2,/,79*
CN1CCN(C(=O)CCn2c(=S)[nH]c3ccccc3c2=O)CC1,7,/,/,5,/,/
CSc1ccc(C(=O)Nc2cc(S(=O)(=O)N3CCOCC3)ccc2N2CCOCC2)cc1[N+](=O)[O-],6,/,/,1,/,/
CCC(C)[C@@H](NC(=O)OC(C)(C)C)c1nnc(S(=O)(=O)Cc2cccc(C)c2)o1 (stereo not given in full),-44,106*,/,-3,/,107*
CCOC(=O)c1c2ccc(OCC(=O)N/N=C/c3ccc(Cl)cc3)cc2n2ccccc12,/,104*,/,/,/,0
Cc1ccc(-c2nc3cc(NS(=O)(=O)c4ccc(C)cc4)ccc3o2)cc1,-22,105*,1,-3,0,80*
COc1ccc(OCC(=O)Nc2ccc3oc(-c4ccncc4)nc3c2)cc1,2,0,-2,1,0,/
O=C(CSc1ccc(Br)cc1)N1CCN(S(=O)(=O)c2ccccc2)CC1,3,/,-4,0,0,/
O=C(NC(c1ccc(F)cc1)c1ccc2ccccc2n1)C1CCN(Cc2cccc(C(F)(F)F)c2)CC1 (stereo not given),-8,/,/,0,/,/
COc1cc(-c2nc3c(c(C)nn3-c3ccccc3)c3cc(OC)c(OC)cc23)ccc1O,17,99*,13,0,3,83*
SMILES,H9c2 protect,CHOP inhibitor,XBP1 UPR activ,iPSC survival up,CHOP UPR activ,CHOP inh conf
CCN(CC)CCN1CCN(c2cncc(-c3ccc4ccccc4c3)n2)CC1,-14,/,/,-8,/,/
O=C1C2C3C=CC(CO)(O3)C2C(=O)N1c1ccccc1-c1ccccc1 (stereo not given),-21,/,-5,-2,8,-27
Cc1ccc(-c2nc3ccccc3s2)cc1NC(=O)c1cc(-n2cnnc2)ccc1Cl,-7,100*,-1,-1,7,0
CSc1nc2c(cnn2-c2ccc(C)c(C)c2)c(=O)[nH]1,-13,100*,5,2,0,111*
Cc1cc(-c2cc(-c3ccc(Cl)cc3)nc(N)c2C#N)co1,-6,106*,2,2,-3,-48
O=C(On1c(-c2ccccc2)nc2ccccc2c1=O)c1ccco1,9,104*,-2,1,-1,116*
CCCCCCCOC(=O)c1nc(Cl)c(Cl)c(N)c1Cl,-19,99*,1,0,1,55
CCN(C[C@H]1N[C@@](Cc2ccccc2)(C(=O)OC)[C@H]2C(=O)N(Cc3ccccc3)C(=O)[C@@H]12)S(=O)(=O)c1ccccc1,18,/,-2,-1,0,/
COC(=O)C1=C(C)C(c2ccc(OC)cc2OC)NC(=O)N1 (stereo not given),31,20,-1,0,0,/
Oc1cccc(C2c3[nH]c4ccccc4c3CCN2Cc2ccoc2)c1 (stereo not given),-8,18,-2,0,1,/
Cc1sc(NC(=O)c2ccccc2)c(C(c2ccc(Cl)cc2)N2CCN(CCO)CC2)c1C (stereo not given),38,104*,2,-3,0,2
O=C(Nc1cccc(-c2nc3ncccc3o2)c1)c1sc2ccccc2c1Cl,-2,104*,1,1,0,103*
C=CCn1c(O)c(N=NC(=S)Nc2cccc(OC)c2)c2ccccc21,39,-39,3,-3,18,/
CC(=O)c1ccc(OC2(C)CCN(Cc3ccc4c(c3)OCCO4)C2)cc1 (stereo not given),2,/,/,-1,/,/
O=C(C[n+]1ccccc1)N/N=C/c1cc(Br)cc(Br)c1O,46,/,1,0,1,/
CCOC(=O)c1csc(NC(=O)CSc2nnnn2-c2ccc(OC)cc2)n1,-8,20,-2,-1,-1,/
Cc1cc(C(=O)O/N=C(\N)c2ccc(C(C)(C)C)cc2)no1,-11,-19,2,-1,6,/
O=C1NC[C@@H](CCCCN2C[C@H](Cc3ccccc3)N(CC3CCCCC3)C(=O)C2=O)N(CC2CCCCC2)C1=O,/,/,/,-1,/,/
Cc1cc(Nc2ccc(Cl)cc2)nc(NCc2ccccc2)n1,-21,107*,13,-2,4,81*
Cc1ccccc1/C=N/n1c(-c2cc(-c3ccccc3)n[nH]2)n[nH]c1=S,-6,104*,-2,-1,1,57
Cn1cccc1/C=C1\SC(=O)N(CC(=O)Nc2ccc(Cl)cc2)C1=O,-9,101*,-5,0,1,1
Cc1cc2c(cc1C)CSC(c1c(O)ccc3ccccc13)SC2,-40,112*,13,-4,-1,116*
